Laboratory results taken from publication PMC4527612 (Journal of inorganic biochemistry, 2014).
Read-outs that look alike come from different tables or passages of the source. Marks after values point to notes of the source that are not given here.

How the values were obtained:
HeLa (cervix carcinoma) = assay: Dark cytotoxicity, Trypan blue exclusion test; format: cell-based, human; settings: read-out: IC50 (μM) ± S.E.M. HeLa, 48 h incubation
In short: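 HeLa cells were grown in DMEM with 10% FBS, 2 mM L-glutamine and penicillin/streptomycin at 37 °C. They were seeded at 0.5 × 10^6/mL in glass vials, given 24 h, then exposed for 48 h in the dark to test compound in distilled water at various concentrations. Cells were trypsinised, stained 5–15 min with 0.4% Trypan blue and counted by hemocytometer. […] IC50 was derived from at least three experiments, mean ± S.E.M.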

[1] = test system: KCL-22 (chronic myeloid leukemia in blast crisis); settings: read-out: IC50 (μM) ± S.E.M. KCL-22, dark; cited from earlier work
[2] = test system: KCL-22 (chronic myeloid leukemia in blast crisis); assay: Dark cytotoxicity, Trypan blue exclusion test; format: cell-based, human
[3] = test system: human normal leukocytes (HNL); assay: Cytotoxicity on normal cells, trypan blue exclusion assay; format: cell-based
KCL-22 cell line [4] = assay: Comet assay; format: cell-based, human; settings: for % DNA in tail, Mean ± S.E.M. / % DNA in tail, Median / L/H, Mean ± S.E.M. / L/H, Median / OTM, Mean ± S.E.M. / OTM, Median: KCL-22
In short: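 KCL-22 cells were treated 24 h after seeding for 2 h at three concentrations of test compound, with untreated cells as control. Cells were embedded in 0.5% low-melting agarose on slides precoated with 1% agarose and lysed 1 h at 4 °C (2.5 M NaCl, 100 mM EDTA, 10 mM Tris, 1% Triton X-100, pH 10). DNA was unwound 40 min (300 mM NaOH, 1 mM EDTA, pH >13), then electrophoresed at 4 °C for 25 min at 25 V, 300 mA. Slides were neutralised with 0.4 M Tris pH 7.5, stained with 20 μg/mL ethidium bromide, and ≥150 cells scored (50 per triplicate slide). Analysis was by Mann–Whitney test.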

KCL-22 cell line [5] = assay: Flow cytometric cell cycle analysis; format: cell-based, human
In short: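 KCL-22 cells were exposed 24 h after seeding to three concentrations of test compound for 48 h. About 10^6 cells were fixed by dropwise addition of cold 70% ethanol on vortex, held overnight at 4 °C, and stored at −20 °C for up to a week. Cells were then washed twice in PBS and stained 30 min with 0.1 mg/mL RNase and 0.05 mg/mL propidium iodide. DNA content was read by flow cytometry, with doublets excluded by FSC/SSC. Phases were fitted with the Dean–Jett–Fox model.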

[6] = Lipophilicity by thin-layer chromatographic retention factor Rf; format: physicochemical; settings: silica, 1:1:8 KNO3-saturated H2O:H2O:CH3CN
[7] = test system: HeLa, HEP-3B, LN-308, MCF-7 and KCL-22 human cancer cell lines; assay: Dose-dependent cytotoxicity curves in five cancer cell lines; format: cell-based; settings: Fig. 3
HeLa cell line = assay: Cytokinesis block micronucleus
KCL-22 cells [8] = assay: Photo-induced cytotoxicity, vital dye exclusion test; format: cell-based, human
In short: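 After 24 h in glass vials, KCL-22 cells were preincubated 30 min with free-base porphyrin (distilled water) at various concentrations. They were then irradiated 25 min with a tungsten lamp (30 mW/cm2, 28,000 lx) through a 600–900 nm glass filter and incubated a further 48 h. Viable cells were counted by vital dye exclusion. Controls were dark-kept treated cultures and illuminated untreated cultures; Chlorin e6 was the positive control. IC50 came from dose–response curves, mean ± S.E.M.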

KCL-22 cells [9] = assay: Dark toxicity of photosensitizers, vital dye exclusion test; format: cell-based, human; settings: for IC50: read-out: IC50 (μM) ± S.E.M. Under dark
In short: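 KCL-22 cells were grown in RPMI-1640 with 10% FBS, 2 mM L-glutamine and penicillin/streptomycin at 37 °C, then seeded in glass vials for 24 h. Free-base porphyrin in distilled water was added at various concentrations, and cells were kept in the dark without illumination for 48 h. Viable cells were counted by vital dye exclusion, with viability as % of intact control. IC50 came from dose–response curves, mean ± S.E.M. of at least three experiments.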

KCL-22 cells [10] = settings: read-out: IC50 (μM) ± S.E.M. Photo-induced; KCL-22, illumination; cited from earlier work
KCL-22 cells [11] = settings: read-out: IC50 (μM) ± S.E.M. Under dark; KCL-22, dark; cited from earlier work

In the case of “5,10,15,20-tetra(4′-N-allylpyridyl)porphinato Ag(II) tetranitrate [AgTAll4PyP]”, the IC50 (HeLa (cervix carcinoma)) is listed as 26 ± 2.4 µM and the IC50 [1] is listed as 2.5 ± 1.1 µM.

For `C=CC[n+]1ccc(-c2c3nc(c(-c4cc[n+](CC=C)cc4)c4ccc([n-]4)c(-c4ccc(OCCCCCCCCCCCCCCCC)c(OC)c4)c4nc(c(-c5cc[n+](CC=C)cc5)c5ccc2[n-]5)C=C4)C=C3)cc1.O=[N+]([O-])[O-].O=[N+]([O-])[O-].O=[N+]([O-])[O-].[Ag+2]` [AgTriAll4PyMVanC16P, 5-Mono(3′-methoxy-4′-hexadecyloxyphenyl)-10,15,20-tri(4′-N-allylpyridyl) porphinato Ag(II) trinitrate], the “fold enhancement of cytotoxicity on metallation of H2TriAll4PyMVanC16P” value ([2]; KCL-22, dark) was 5 fold, the “toxicity on normal cells (HNL) as compared to cisplatin” value ([3]; HNL, trypan blue exclusion) was “significantly less toxic” and the “toxicity towards cancer (KCL-22) versus normal (HNL) cells” value ([3]; although not significant) was “higher towards cancer versus normal cells”. The “% DNA in tail, Mean ± S.E.M.” value (KCL-22 cell line [4]; concentration IC50, 2 h) was 9.36 ± 0.68%, the “% DNA in tail, Median” value (KCL-22 cell line [4]; concentration IC50, 2 h) was 7.14 ^* % and the “L/H, Mean ± S.E.M.” value (KCL-22 cell line [4]; concentration IC50, 2 h) was 1.34 ± 0.01. The “L/H, Median” value (KCL-22 cell line [4]; concentration IC50, 2 h) was 1.32 ^*, the “OTM, Mean ± S.E.M.” value (KCL-22 cell line [4]; concentration IC50, 2 h) was 5.63 ± 0.42 and the “OTM, Median” value (KCL-22 cell line [4]; concentration IC50, 2 h) was 4.12 ^*. For the same molecule, the “% DNA in tail, Mean ± S.E.M.” value (KCL-22 cell line [4]; concentration IC50/5, 2 h) was 3.10 ± 0.20%, the “% DNA in tail, Median” value (KCL-22 cell line [4]; concentration IC50/5, 2 h) was 3.11 ^* % and the “L/H, Mean ± S.E.M.” value (KCL-22 cell line [4]; concentration IC50/5, 2 h) was 1.12 ± 0.01. For the same molecule, the “L/H, Median” value (KCL-22 cell line [4]; concentration IC50/5, 2 h) was 1.12 ^*, the “OTM, Mean ± S.E.M.” value (KCL-22 cell line [4]; concentration IC50/5, 2 h) was 1.42 ± 0.08 and the “OTM, Median” value (KCL-22 cell line [4]; concentration IC50/5, 2 h) was 1.14 ^*. The “% DNA in tail, Mean ± S.E.M.” value (KCL-22 cell line [4]; concentration IC50/20, 2 h) was 1.74 ± 0.14%, the “% DNA in tail, Median” value (KCL-22 cell line [4]; concentration IC50/20, 2 h) was 1.74% and the “L/H, Mean ± S.E.M.” value (KCL-22 cell line [4]; concentration IC50/20, 2 h) was 1.08 ± 0.00. For the same molecule, the “L/H, Median” value (KCL-22 cell line [4]; concentration IC50/20, 2 h) was 1.07, the “OTM, Mean ± S.E.M.” value (KCL-22 cell line [4]; concentration IC50/20, 2 h) was 0.93 ± 0.06 and the “OTM, Median” value (KCL-22 cell line [4]; concentration IC50/20, 2 h) was 0.58. For the same molecule, the “DNA damage (Comet assay)” value (KCL-22 cell line [4]; concentrations IC50/5 and IC50, KCL-22, 2 h after application) was “induce the breakage of DNA molecule”, the “DNA damage (Comet assay)” value (KCL-22 cell line [4]; low (IC50/20) concentration, KCL-22, 2 h) was “no effect” and the “number of cells in G2 phase” value (KCL-22 cell line [5]; KCL-22, 48 h) was “not changed”. The S-phase cell number (KCL-22 cell line [5]; KCL-22, IC50/2, IC50, IC60, 48 h) was “significantly increased”, the “cells in G1 phase” value (KCL-22 cell line [5]; KCL-22, IC50 or IC60 concentration, 48 h) was “statistically significant reduction” and the “lipophilicity, TLC retention factor Rf, compared to tetracationic analog” value [6] was “gained significantly in lipophilicity”. The “concentration at which toxicity starts” value [7] was ~ 1 μM, the “MN (micronucleus) formation in binucleate cells” value (HeLa cell line; all concentrations applied, from IC50/5 to IC60, HeLa) was “did not induce MN formation” and the “CBPI (cytokinesis block proliferation index)” value (HeLa cell line; concentration IC50, HeLa) was 1.33 ± 0.002. The “CBPI, % of negative control” value (HeLa cell line; concentration IC50, HeLa) was 91%, the “CBPI, % of negative control” value (HeLa cell line; concentration IC50/2, HeLa) was 94% and the “CBPI (cytokinesis block proliferation index)” value (HeLa cell line; concentration IC50/2, HeLa, listed as Ag porphyrin) was 1.37 ± 0.004. The “CBPI (cytokinesis block proliferation index)” value (HeLa cell line; concentration IC50/2, HeLa, listed as Amphiphilic Ag porphyrin) was “no effect”, the “CBPI, % of negative control” value (HeLa cell line; concentration IC50/5, HeLa) was 97% and the “CBPI (cytokinesis block proliferation index)” value (HeLa cell line; concentration IC50/5, HeLa, listed as Ag porphyrin) was 1.42 ± 0.034. For the same molecule, the “CBPI (cytokinesis block proliferation index)” value (HeLa cell line; concentration IC50/5, HeLa, listed as Amphiphilic Ag porphyrin) was “no effect”, the “CBPI (cytokinesis block proliferation index)” value (HeLa cell line; concentration IC60, HeLa) was 1.20 ± 0.002 and the “CBPI, % of negative control” value (HeLa cell line; concentration IC60, HeLa) was 82%.

With `C=Cc1c(C)c2cc3nc(c(CC(=O)O)c4[nH]c(cc5nc(cc1[nH]2)C(C)=C5CC)c(C)c4C(=O)O)[C@@H](CCC(=O)O)[C@@H]3C` [Chlorin e6, reference compound] the IC50 (KCL-22 cells [8]; Homo sapiens, KCL-22, read-out: IC50 (μM) ± S.E.M. Photo-induced) was 4 ± 0.2 µM and the IC50 (KCL-22 cells [9]; Homo sapiens, KCL-22, 48 h) was > 50 µM.

In the case of `N.N.[Cl][Pt][Cl]` [Cisplatin, cisplatin, reference compound], the “concentration at which toxicity starts” value [7] is reported as ~ 0.2 μM.

In the case of `C=CC[n+]1ccc(-c2c3nc(c(-c4cc[n+](CC=C)cc4)c4ccc([nH]4)c(-c4cc[n+](CC=C)cc4)c4nc(c(-c5cc[n+](CC=C)cc5)c5ccc2[nH]5)C=C4)C=C3)cc1` [H2TAll4PyP, 5,10,15,20-tetra(4′-N-allylpyridyl)porphyrin tetrabromide], the IC50 (KCL-22 cells [10]) is given as 50 µM and the IC50 (KCL-22 cells [11]) is given as > 1600 µM.

For `C=CC[n+]1ccc(-c2c3nc(c(-c4cc[n+](CC=C)cc4)c4ccc([nH]4)c(-c4ccc(OCCCCCCCCCCCCCCCC)c(OC)c4)c4nc(c(-c5cc[n+](CC=C)cc5)c5ccc2[nH]5)C=C4)C=C3)cc1.[Br-].[Br-].[Br-]` [H2TriAll4PyMVanC16P, 5-Mono(3′-methoxy-4′-hexadecyloxyphenyl)-10,15,20-tri(4′-N-allylpyridyl) porphine tribromide], the “fold by which IC50 upon illumination is lower than IC50 under the dark” value (KCL-22 cells [8]; KCL-22) was “more than 35 fold”, the “fold more phototoxic than Chlorin e6” value (KCL-22 cells [8]; KCL-22, illumination) was 5 fold and the “fold increase in cytotoxicity over tetracationic analog H2TAll4PyP” value (KCL-22 cells [9]; KCL-22, dark) was “more than 60 fold”. For the same molecule, the IC50 (KCL-22 cells [9]; KCL-22, dark, 48 h) was 25 ± 2 µM and the “lipophilicity, TLC retention factor Rf, compared to tetracationic analog” value [6] was “gained dramatically in lipophilicity”.

With `O=[N+]([O-])[O-].[Ag+]` [Silver nitrate] the “toxicity on KCL-22 cell line” value ([2]; at up to 20 μM concentration, data not shown) was “no toxicity”.
